According to paper PMC8026699 (Cancer research, 2021):
Converted amounts (≈) assume the structure as drawn.

How the values were obtained:
A7C11 cells = assay: 13C2-acetate labeling of palmitate in A7C11 cells; assay type: cell-based, mouse; settings: A7C11, N10 and H1, 24 hr, 100 μM 13C2-acetate
Outline: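 Cells labeled 24 h with 100 μM 13C2-acetate in SMEM under N10 (normoxia, 10% dialyzed FBS) or H1 (1% O2, 1% dialyzed FBS). Vehicle or test compound present; for BT474 in H1, a 10-fold dilution series. Lipids extracted with methanol/chloroform/PBS, saponified in 0.3 M KOH/90% methanol at 70°C for 1 h, then hexane-extracted. Palmitate labeling read by C18 reverse-phase LC-MS. n = 3, mean ± S.D.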

[1] = test system: cytosolic AcCoA metabolism (UDP-GlcNAc); assay: 13C2-acetate labeling of UDP-GlcNAc in cells; assay type: cell-based
Outline: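 Cells grown 24 h in serum-like modified Eagle's medium (SMEM) with 0.1 mM uniformly labeled 13C2-acetate. Conditions were normoxia with 10% dialyzed FBS (N10) or 1% O2 hypoxia with 1% dialyzed FBS (H1). Vehicle or test compound present. Cells washed in ice-cold PBS and extracted with methanol/acetonitrile/water (5:3:2) at 4°C for 5 min. Cleared extracts analysed by HILIC LC-MS on a Q Exactive HF-X.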

recombinant human ACSS1 = biological target: T1, recombinant human ACSS1 (Homo sapiens, UniProt Q9NUB1); assay: TranScreener AMP biochemical assay of ACSS1 activity; settings: regardless of the substrate (acetate or propionate)
T1 sequence (Q9NUB1 38-689): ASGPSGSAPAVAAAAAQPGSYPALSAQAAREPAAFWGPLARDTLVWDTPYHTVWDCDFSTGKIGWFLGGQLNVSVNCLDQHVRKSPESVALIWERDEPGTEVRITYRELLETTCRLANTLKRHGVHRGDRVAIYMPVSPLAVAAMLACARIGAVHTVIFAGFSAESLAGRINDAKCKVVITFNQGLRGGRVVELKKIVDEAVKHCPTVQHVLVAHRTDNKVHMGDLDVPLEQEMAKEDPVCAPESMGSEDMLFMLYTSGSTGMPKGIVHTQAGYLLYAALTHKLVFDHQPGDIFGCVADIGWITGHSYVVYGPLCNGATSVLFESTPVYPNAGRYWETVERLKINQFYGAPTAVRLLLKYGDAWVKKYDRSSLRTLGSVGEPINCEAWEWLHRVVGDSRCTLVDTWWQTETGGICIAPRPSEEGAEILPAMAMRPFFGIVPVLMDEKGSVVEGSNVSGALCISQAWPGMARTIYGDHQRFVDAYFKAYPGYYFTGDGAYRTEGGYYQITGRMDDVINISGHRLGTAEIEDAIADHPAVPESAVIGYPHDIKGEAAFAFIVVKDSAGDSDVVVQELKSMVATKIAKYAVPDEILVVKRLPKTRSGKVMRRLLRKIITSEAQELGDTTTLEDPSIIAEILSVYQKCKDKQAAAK
Outline: (§1)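 Test compound was serially diluted in DMSO and added to ACSS1 (2 nM) or ACSS3 (25 nM). Acetate reaction: HEPES pH 7.4 buffer with 140 mM NaCl; final 5 mM acetate, 50 μM ATP, 5 μM CoA. Propionate reaction: HEPES/KCl/CHAPS buffer; final 5 mM propionate, 10 μM ATP, 100 μM CoA. Incubation 120 min, then AMP detected by terbium-antibody/tracer TR-FRET after 30 min. Percent inhibition was set against no-enzyme and DMSO controls.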

Water solubility in PBS = assay type: physicochemical; settings: PBS buffer, pH 7.4
Outline: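 10 mg test compound in 1 mL PBS pH 7.4, sonicated 30 min, vortexed 30 min at low speed, then left 16–24 h at room temperature. Filtered (0.22 μm) and 10-fold serially diluted in triplicate in ACN:water (1:1). Internal standard added; LC-MS/MS quantitation against a five-standard calibration curve.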

recombinant human ACSS3 = biological target: T2, recombinant human ACSS3 (Homo sapiens, UniProt Q9H6R3); assay: TranScreener AMP biochemical assay of ACSS3 activity; settings: regardless of the substrate (acetate or propionate)
T2 sequence (Q9H6R3 30-686): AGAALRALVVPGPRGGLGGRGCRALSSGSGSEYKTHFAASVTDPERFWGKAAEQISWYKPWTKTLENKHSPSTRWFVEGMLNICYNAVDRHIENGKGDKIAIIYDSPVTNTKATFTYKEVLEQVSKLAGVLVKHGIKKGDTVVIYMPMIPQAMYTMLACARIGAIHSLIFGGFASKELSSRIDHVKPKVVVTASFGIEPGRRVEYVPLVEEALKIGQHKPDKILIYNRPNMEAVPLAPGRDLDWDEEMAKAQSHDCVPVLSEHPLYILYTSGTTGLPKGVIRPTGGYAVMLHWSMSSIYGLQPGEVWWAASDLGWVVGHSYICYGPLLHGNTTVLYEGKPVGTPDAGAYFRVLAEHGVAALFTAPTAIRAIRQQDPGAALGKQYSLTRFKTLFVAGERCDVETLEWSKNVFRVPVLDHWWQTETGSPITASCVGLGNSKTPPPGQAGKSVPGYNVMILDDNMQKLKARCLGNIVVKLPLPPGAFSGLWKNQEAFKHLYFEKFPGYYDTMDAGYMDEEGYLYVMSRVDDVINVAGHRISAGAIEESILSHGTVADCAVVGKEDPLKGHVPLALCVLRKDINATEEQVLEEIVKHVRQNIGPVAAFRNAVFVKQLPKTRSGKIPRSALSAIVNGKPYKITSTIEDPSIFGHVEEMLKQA
Outline: as §1

[2] = Mouse liver microsomal stability; assay type: in vitro ADME; settings: 0.5 μM compound, 0.5 mg/mL microsomes; compared with VY-3-249
Outline: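 Incubations: 0.5 μM compound, 0.5 mg/mL liver microsomes, NADPH-regenerating system, potassium phosphate pH 7.4. Timed aliquots quenched in acetonitrile with internal standard; no-cofactor controls run. LC-MS/MS analyte/internal-standard peak-area ratios. Elimination constant fitted by nonlinear regression; t1/2 from k = 0.693/t1/2. CLint scaled with 48 (mouse) or 39.7 (human) mg protein/g liver. n = 1.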

recombinant human ACSS2 = recombinant human ACSS2 (Homo sapiens, UniProt Q9NR19); assay: TranScreener AMP biochemical assay of ACSS2 activity; settings: ratio of IC50 values
recombinant human ACSS2, sequence (Q9NR19 whole entry): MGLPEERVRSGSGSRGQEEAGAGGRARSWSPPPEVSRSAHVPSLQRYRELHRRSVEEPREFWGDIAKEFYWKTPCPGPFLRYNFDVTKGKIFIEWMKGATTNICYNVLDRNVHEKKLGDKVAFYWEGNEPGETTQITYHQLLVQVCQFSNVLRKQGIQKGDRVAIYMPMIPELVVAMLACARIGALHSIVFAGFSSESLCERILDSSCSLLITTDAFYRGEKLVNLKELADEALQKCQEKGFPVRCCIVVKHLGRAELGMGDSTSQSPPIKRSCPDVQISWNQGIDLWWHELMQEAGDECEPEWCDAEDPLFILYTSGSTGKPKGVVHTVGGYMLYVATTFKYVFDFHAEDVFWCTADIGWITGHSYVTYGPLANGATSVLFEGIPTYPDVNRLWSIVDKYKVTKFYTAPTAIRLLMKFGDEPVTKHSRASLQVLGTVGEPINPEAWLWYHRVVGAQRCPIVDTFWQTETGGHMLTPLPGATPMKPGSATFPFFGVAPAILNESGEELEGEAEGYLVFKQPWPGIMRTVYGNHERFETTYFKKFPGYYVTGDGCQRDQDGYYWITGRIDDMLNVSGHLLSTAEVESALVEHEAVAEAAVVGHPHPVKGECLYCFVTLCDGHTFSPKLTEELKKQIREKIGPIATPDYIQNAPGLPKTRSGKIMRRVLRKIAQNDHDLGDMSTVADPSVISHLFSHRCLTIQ
Outline: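 Recombinant human ACSS2 at 3 nM in 30 mM HEPES pH 7.4, 140 mM NaCl, 2 mM MgCl2, 2 mM DTT, 0.005% Brij35. Test compound serially diluted in DMSO. Final substrates: 5 mM acetate, 50 μM ATP, 5 μM CoA; 120 min incubation. AMP detected by Tb-anti-AMP antibody/tracer TR-FRET after 30 min. Percent inhibition normalized to no-enzyme (100%) and DMSO (0%) wells; IC50 curves fitted from replicates.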

SMILES: CCn1c(C(O)(c2ccccc2)c2ccccc2)nc2ccc(C(=O)NC[C@@H](C)O)cc21 [VY-3-135, (R)-1-ethyl-2-(hydroxydiphenylmethyl)-N-(2-hydroxypropyl)-1H-benzo[d]imidazole-6-carboxamide]
- acetate dependent labeling of palmitate by 13C2-acetate (A7C11 cells): efficiently blocked
- incorporation of 13C2-acetate into UDP-GlcNAc [1]: blocked incorporation
- inhibitory activity towards ACSS1 (recombinant human ACSS1): neither VY-3-249 nor VY-3-135 displayed any inhibitory activity
- solubility (Water solubility in PBS): 21.7 µM (≈ 9.32 µg/mL)
- inhibitory activity towards ACSS3 (recombinant human ACSS3): neither VY-3-249 nor VY-3-135 displayed any inhibitory activity
- stability in mouse liver microsomal assay [2]: superior stability
- potency relative to VY-3-249 (recombinant human ACSS2): ~30 fold
